Source: PubChem
An excerpt weighted towards active compounds, which were near 3.8% of everything screened.
OX1R antag-1: blocks the human orexin 1 receptor; O43613; CHO/OX1R cells, Fluo-8 calcium fluorescence, orexin A; AID 434989; inhibition, % at 5 µM; 330,000 tested, 0.43% active;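 active = inhibition above its plate's threshold, mean inhibition of all tested compounds on the plate plus 3 SD, cut at about 37% in these data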;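 also: 0% = orexin A challenge wells and 100% = SB-334867-A antagonist wells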
Target sequence (O43613 whole entry, looked up): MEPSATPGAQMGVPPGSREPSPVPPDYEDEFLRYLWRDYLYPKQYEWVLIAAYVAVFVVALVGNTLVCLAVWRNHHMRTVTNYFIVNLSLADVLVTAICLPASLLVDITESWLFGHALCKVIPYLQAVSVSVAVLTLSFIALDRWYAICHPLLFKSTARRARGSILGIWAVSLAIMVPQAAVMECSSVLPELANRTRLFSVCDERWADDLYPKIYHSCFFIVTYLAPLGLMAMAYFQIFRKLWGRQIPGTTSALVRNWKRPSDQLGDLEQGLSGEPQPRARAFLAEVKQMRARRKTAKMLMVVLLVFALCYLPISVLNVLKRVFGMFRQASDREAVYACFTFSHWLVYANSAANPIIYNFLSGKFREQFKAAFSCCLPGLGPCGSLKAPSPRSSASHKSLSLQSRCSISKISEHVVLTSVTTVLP
MPTP block: blocks calcium-induced mitochondrial swelling; isolated mouse mitochondria, Ca2+ swelling absorbance, 30 min; inhibition, % at 10 µM; 360,000 tested, 1.4% active; AID 602449;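 active = inhibition of 50% or more, scaled per plate between neutral and stimulator controls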;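 also: 0% = DMSO wells given calcium and 100% = 1 mM EGTA wells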
OX1R antag-2: antagonists of human orexin 1 receptor (OX1R); O43613; OX1R-expressing cells, FRET antagonist read-out; inhibition, % at 6.6 µM; 330,000 tested, 1.8% active; AID 485270; in the data active = inhibition mostly above about 38%, no sharp cut-off; inactive = mostly below about 40%;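 also: 0% = agonist challenge alone and 100% = reference antagonist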
CHO parental Ca: signal in parental CHO cells, OX1R antagonist counter-screen. parental CHO-K1, ATP-induced calcium, Fluo-8 fluorescence. inhibition, % at 5.6 µM. 330,000 tested, 0.63% active;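 active = inhibition above that plate's mean sample inhibition plus 3 SD, cut at about 26% in these data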;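 also: 0% = ATP-challenged DMSO wells and 100% = DMSO wells without ATP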
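material = parental CHO cells | also added = ATP as calcium-mobilizing challenge | dosing = single point at 5.6 µM | detection = intracellular calcium via Fluo-8 no-wash fluorescent dye | read-out = % inhibition | benchmarks = low control ATP plus DMSO, high control DMSO only | repeats = one well per compound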
GPR7 antag: blocks human GPR7 receptor signaling; P48145; GPR7-expressing cells, fluorescence antagonist assay; inhibition, % at 4.4 µM; 290,000 tested, 1.1% active; AID 1861; in the data active = inhibition above about 16%, passing the limit was not always enough;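 also: cells stimulated with the agonist NPW; 0% = agonist with vehicle and 100% = vehicle without agonist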
OX1R HTRF confirm: confirmation of human orexin 1 receptor antagonists, HTRF format; shares compounds with OX1R antag-2; OX1R-expressing cells, HTRF antagonist assay; inhibition, % at 6.6 µM; 1,800 tested, 49% active; AID 492964; in the data active = inhibition above about 55%;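 also: CHO cells expressing OX1R stimulated with orexin A at about EC80; 0% = agonist challenge alone and 100% = reference antagonist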
CHO-K1 HTRF: counter-screen: parental CHO-K1 HTRF response | shares compounds with OX1R antag-2 | parental CHO-K1 cells, HTRF counterscreen | inhibition, % at 6.6 µM | 1,800 tested, 48% active; in the data active = inhibition above about 17%;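 also: 0% = agonist challenge with vehicle and 100% = vehicle alone without agonist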
* hit, by the source's call.

Fc1ccc(F)c(NC(=S)NCCc2ccccc2)c1 was read as OX1R antag-1 -7.3, MPTP block 6.0, OX1R antag-2 38.0, CHO parental Ca 10.8 and GPR7 antag -3.6.
O=C(NCCN1CCOCC1)c1cc(Sc2ccccc2Cl)nc2ccccc12 was read as OX1R antag-1 19.5, OX1R antag-2 91.3*, CHO parental Ca -16.0, GPR7 antag 2.4, OX1R HTRF confirm 90.0* and CHO-K1 HTRF 3.2.
For O=C(NCCN1C(=O)S/C(=C\c2ccc(Cl)c([N+](=O)[O-])c2)C1=O)C1=COCCO1 the results were OX1R antag-1 -2.5, MPTP block 10.6, OX1R antag-2 83.0*, CHO parental Ca -3.4, OX1R HTRF confirm 48.2 and CHO-K1 HTRF 57.3*.
For O=C(N/N=C/c1ccc2cccc(OCc3ccccc3)c2n1)c1ccc(Cl)cc1 the results were OX1R antag-1 -2.0, MPTP block 2.8, OX1R antag-2 79.2*, CHO parental Ca -15.1, GPR7 antag -10.9, OX1R HTRF confirm 37.0 and CHO-K1 HTRF -2.0.
`Cc1ccsc1C1C(C#N)=C(N)N(N(C)C)C2=C1C(=O)CC(C)(C)C2` (configuration not stated) gave OX1R antag-1 -20.0, MPTP block -0.3, OX1R antag-2 13.8, CHO parental Ca -14.9 and GPR7 antag 9.2.
O=C(NCCCN1CCOCC1)c1ccc(Cl)cc1[N+](=O)[O-] was read as OX1R antag-1 -18.6, MPTP block -0.8, OX1R antag-2 105.5*, CHO parental Ca -5.5, GPR7 antag -4.2, OX1R HTRF confirm 36.1 and CHO-K1 HTRF 6.5.
CCOn1c(=O)c(-c2ccc(OC)c(OC)c2)[n+]([O-])c2ccccc21 was read as OX1R antag-1 2.7, MPTP block -2.2, OX1R antag-2 103.2*, CHO parental Ca 3.5, GPR7 antag -8.7, OX1R HTRF confirm 39.8 and CHO-K1 HTRF 37.0*.
`Cc1cccc(NC(=O)c2ccc([N+](=O)[O-])o2)n1` gave OX1R antag-1 -7.5, MPTP block -0.3, OX1R antag-2 96.8*, CHO parental Ca -5.3, GPR7 antag 3.7, OX1R HTRF confirm 44.9 and CHO-K1 HTRF 63.9*.
Screening CCC(=O)Nc1ccc(C(=O)NNC(=O)c2cc([N+](=O)[O-])cc([N+](=O)[O-])c2)cc1 returned OX1R antag-1 -5.6, MPTP block -0.8, OX1R antag-2 181.2*, CHO parental Ca 5.4, GPR7 antag 1.9, OX1R HTRF confirm 19.4 and CHO-K1 HTRF 11.3.
Screening CN1CCN(Cc2c(O)ccc3c(-c4ccccc4)cc(=O)oc23)CC1 returned OX1R antag-1 -9.3, MPTP block -0.2, OX1R antag-2 23.8, CHO parental Ca -2.7 and GPR7 antag 1.0.
Screening CCc1cc[n+](C2=C([O-])c3ccccc3C(=O)/C2=N\S(=O)(=O)c2cccs2)cc1 returned OX1R antag-1 -17.4, MPTP block -0.8, OX1R antag-2 148.7*, CHO parental Ca -12.4, GPR7 antag -1.7, OX1R HTRF confirm 55.7* and CHO-K1 HTRF 80.4*.
`COc1ccccc1CCC(=O)NNC(=O)c1ccc(Br)cc1` gave OX1R antag-1 -15.0, MPTP block -0.4, OX1R antag-2 15.2, CHO parental Ca -4.4 and GPR7 antag -4.7.
For O=C(Cc1cccc([N+](=O)[O-])c1)Nc1ccccc1 the results were MPTP block -1.9.
Screening CCN1CCN(C(=O)/C=C/c2ccc([N+](=O)[O-])cc2)CC1 returned OX1R antag-1 -4.3, MPTP block -0.7, OX1R antag-2 97.1*, CHO parental Ca -0.7, GPR7 antag -0.1, OX1R HTRF confirm 44.2 and CHO-K1 HTRF 58.6*.
For O=[n+]1c2c(n([O-])c3ccccc31)CCC2 the results were OX1R antag-1 -1.4, MPTP block -0.7, OX1R antag-2 28.1, CHO parental Ca 8.6 and GPR7 antag -3.6.
`CCN(CC)S(=O)(=O)c1ccc(NC(=O)c2ccccc2N(C)S(C)(=O)=O)cc1` gave OX1R antag-1 -14.7, MPTP block 2.9, OX1R antag-2 8.6, CHO parental Ca -3.2 and GPR7 antag -5.7.
